The nature of data set [1]: Partition coefficient (logP). The format is physicochemical. To be noted: octanol/water. In a few lines:
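Compound dissolved in disodium hydrogen phosphate/citric acid buffer pH 7.4 and partitioned against equal volume octan-1-ol. Buffer-phase UV absorbance read before and after partitioning near λmax. P′ from the octanol:buffer absorbance ratio.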

Data set [2] has as its system Rattus norvegicus. The experiment in a line: Compound was evaluated in developing adjuvant arthritis model rats for its effect on paw edema. The format is functional. On the set-up: concentration or dose not given beside the values. Put shortly: (§1)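 Female Allen and Hanbury hooded rats, five per group. Right hind paw injected sc on day 0 with heat-killed M. tuberculosis in paraffin oil (5 mg/mL). Compounds given orally as sodium salts in water. Paw volumes of both hind paws measured days 1–4, 1 h after dosing. Percent inhibition taken from area under the curve of the between-paw volume difference.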

The species named for data set [3] is Rattus norvegicus. The experiment in a line: Percent decrease in serum haptoglobin evaluated in a developing adjuvant arthritis model rats.
Data set [4] relates to Rattus norvegicus. Briefly: Compound was evaluated in developing adjuvant arthritis model rats for its effect on paw edema; No significant effect. The data set is classed as functional, organism-based. In a few lines:
as §1

The species entered for data set [5] is Rattus norvegicus. Briefly: Percent decrease in serum haptoglobin evaluated in a developing adjuvant arthritis model rats; No significant effect.
Data set [6] has as its system Rattus norvegicus. The experiment in a line: Hepatic effect assessed by increase in catalase levels after 14 days of dosing at 50 mg/kg orally. The format is functional. Put shortly:
(§2)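 Type II collagen arthritis rats, eight per group, given oral sodium salts daily for 14 days. At termination liver homogenized in ice-cold 0.25 M sucrose and spun 2000 rpm 10 min. Catalase followed by decline in A240 from H2O2 breakdown, expressed as first-order rate constant K. Result given as % change versus normals.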

The test system of data set [7] is Rattus norvegicus. The experiment in a line: Hepatic effect assessed by increase in liver weight after 14 days of dosing at 50 mg/kg orally. The format is functional. Put shortly: (§3)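 Type II collagen arthritis rats, eight per group, daily oral dosing as sodium salts in water for 14 days. Liver weight recorded at termination and expressed as percentage change versus normal animals.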

The subject of data set [8] is Rattus norvegicus. Briefly: Radiographic change was judged in the area of the talus joint, using an arbitrary scoring system upon termination of the test (14 days dosing of 50 mg/kg) in a model of type II collagen arthritis in the rat. The data set is classed as functional. To be noted: 336 h. In a few lines:
(§4)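 Type II collagen arthritis rats, eight per group, oral sodium salts daily from grouping (day 1). Hind limbs X-rayed post mortem. Tibia/talus and tarsus damage scored 0–3 per foot by two observers and averaged; left and right summed (max 6). Compared with arthritic controls by Mann–Whitney U test.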

Data set [9] concerns Rattus norvegicus. The experiment in a line: Radiographic change was judged in the area of the tarsus region, using an arbitrary scoring system upon termination of the test (14 days dosing of 50 mg/kg) in a model of type II collagen arthritis in the rat. The data set is classed as functional. To be noted: 336 h. Put shortly:
as §4

Data set [10] concerns Rattus norvegicus. Briefly: Hepatic effect assessed by increase in catalase levels after 14 days of dosing at 100 mg/kg orally. The format is functional. In a few lines: as §2
Data set [11] deals with Rattus norvegicus. The experiment in a line: Hepatic effect assessed by increase in liver weight after 14 days of dosing at 100 mg/kg orally. The data set is classed as functional. Put shortly:
as §3

For data set [12], the system named is Rattus norvegicus. Briefly: Radiographic change was judged in the area of the talus joint, using an arbitrary scoring system upon termination of the test (14 days dosing of 100 mg/kg) in a model of type II collagen arthritis in the rat. The data set is classed as functional. To be noted: 336 h. In a few lines: as §4
Data set [13] deals with Rattus norvegicus. The experiment in a line: Radiographic change was judged in the area of the tarsus region, using an arbitrary scoring system upon termination of the test (14 days dosing of 100 mg/kg) in a model of type II collagen arthritis in the rat. The data set is classed as functional. To be noted: 336 h. Put shortly: as §4
The test system of data set [14] is Rattus norvegicus. The experiment in a line: Radiographic change was judged in the area of the talus joint, using an arbitrary scoring system upon termination of the test (0.5 mg/kg 1-5 days dosing,0.25 mg/kg 6-15 days dosing)in a model of type II collagen arthritis in the rat. The data set is classed as functional. In a few lines: as §4
The test system of another data set is Mononuclear cell line. The experiment in a line: Inhibition of human PGE-2 production. The data set is classed as functional, cell-based. In a few lines: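 Human blood mononuclear cells from healthy volunteers stimulated with 2.5 μg/mL phytohaemagglutinin and incubated 24 h with compound (sodium salt). PGE2 measured by RIA.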
Data set [15] can be described thus: Inhibition of prostaglandin synthetase in sheep seminal vesicle. On the set-up: species or system Ovis aries. In a few lines:
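Sheep seminal vesicle enzyme (2.5 mg/mL) preincubated 5 min at 30 °C with or without compound (sodium salt, aqueous) plus glutathione 1 mM and adrenaline 625 μM. Integrated prostaglandin/thromboxane peak area compared with the no-drug control.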

In data set [16] the test system is Rattus norvegicus. Briefly: Radiographic change was judged in the area of the talus joint, using an arbitrary scoring system upon termination of the test (14 days dosing of 1 mg/kg) in a model of type II collagen arthritis in the rat. The format is functional. To be noted: 336 h. In a few lines:
as §4

For data set [17], the system named is Rattus norvegicus. The experiment in a line: Radiographic change was judged in the area of the tarsus region, using an arbitrary scoring system upon termination of the test (14 days dosing of 1 mg/kg) in a model of type II collagen arthritis in the rat. The data set is classed as functional. To be noted: 336 h. Put shortly:
as §4

Where “and” joins values, the source holds several entries; their conditions need not be identical. Equal entries are not always repeated. Calls of active or inactive are those of the source. The rule behind the calls is not given here.

The logP is the decadic logarithm of the partition coefficient of the neutral form, usually between octanol and water. As a reminder, the Inhibition is the percentage by which the read-out fell short of the control. Usually inhibition in vivo stands for how much of the control response was suppressed. By IC50 is commonly meant the concentration that gives 50% inhibition.

Molecule `CC(C)(OCc1csc(-c2ccc(Cl)cc2)n1)C(=O)O` gave a logP in data set [1] of 0.66. Also, in the data set with Rattus norvegicus [2], the Inhibition is reported as 81%. The Decrease in the data set listed under Rattus norvegicus [3] is listed as 16%.
Turning to `CC(C)(OCc1ncsc1-c1ccc(Cl)cc1)C(=O)O`, the log partition coefficient (logP) in [1] is 0.23. Besides, the inhibition result with Rattus norvegicus [4] was “inactive”. For the same molecule, the Decrease result in the data set listed under Rattus norvegicus [5] was “inactive”.
The molecule `CC(C)(OCc1ccc(-c2ccc(Cl)cc2)nn1)C(=O)O` had a log partition coefficient (logP) in data set [1] of -0.15. For the same molecule, in the data set with Rattus norvegicus [4], the inhibition result is “inactive”. For the same molecule, the Decrease entry in the data set filed under Rattus norvegicus [5] was “inactive”.
Regarding `CC(C)(OCc1ccn(-c2ccc(Cl)cc2)n1)C(=O)O`, the logP in data set [1] was 0. Moreover, the Change in the data set on Rattus norvegicus [6] is listed as 90%; with Rattus norvegicus [7], 13%. Further, the Inhibition in the data set with Rattus norvegicus [2] was 46%. The results for the inhibition in vivo at 50 mg/kg with Rattus norvegicus [8] and in the data set on Rattus norvegicus [9] were 48% and 32%, respectively. Also, the Decrease in the data set filed under Rattus norvegicus [3] worked out at 30%.
Consider `CC(C)(OCc1cnc(-c2ccc(Cl)cc2)o1)C(=O)O`, for which, in data set [1], the lipophilicity (logP) was determined as 0.11. The Change in the data set on Rattus norvegicus [10] is listed as 11%; in the data set with Rattus norvegicus [11], 16%. The Inhibition with Rattus norvegicus [2] is 33%. The inhibition in vivo at 100 mg/kg was found to be 42% in the data set with Rattus norvegicus [12] and 41% in the data set with Rattus norvegicus [13]. In the data set filed under Rattus norvegicus [5], the Decrease entry was “inactive”.
With `CC(C)(OCc1cc(-c2ccc(Cl)cc2)[nH]n1)C(=O)O`, in data set [1], the log partition coefficient (logP) is 0.36. Also, the inhibition result in the data set with Rattus norvegicus [4] is “inactive”. For the same molecule, in the data set filed under Rattus norvegicus [5], the Decrease entry was “inactive”.
On to `CC(C)(OCc1cccc(-c2ccc(Cl)cc2)n1)C(=O)O`, for which the lipophilicity (logP) in data set [1] worked out at 0.69. Further, in the data set on Rattus norvegicus [4], the inhibition entry is “inactive”. Moreover, the Decrease entry in the data set listed under Rattus norvegicus [5] was “inactive”.
In [1], `Cc1oc(-c2ccc(Cl)cc2)nc1COC(C)(C)C(=O)O` displayed a logP of 0.52. For the same molecule, the Change with Rattus norvegicus [10] is reported as 60%; in the data set on Rattus norvegicus [11], 2%. For the same molecule, in the data set with Rattus norvegicus [2], the Inhibition is given as 67%. The inhibition in vivo at 100 mg/kg with Rattus norvegicus [12] amounted to 65%; with Rattus norvegicus [13], 54%. In addition, in the data set filed under Rattus norvegicus [5], the Decrease entry was “inactive”.
With `CC(C)(OCc1cc(-c2ccc(Cl)cc2)no1)C(=O)O`, the logP in data set [1] is 0.36. Also, the figures for the Change with Rattus norvegicus [10] and in the data set on Rattus norvegicus [11] were 73% and 47%, respectively. Also, the Inhibition in the data set with Rattus norvegicus [2] worked out at 72%. Besides, the inhibition in vivo at 100 mg/kg was determined as 60% in the data set with Rattus norvegicus [12] and 47% in the data set with Rattus norvegicus [13]. Besides, the Decrease in the data set filed under Rattus norvegicus [3] is listed as 37%.
Take `C[C@@H]1C[C@H]2[C@@H]3CCC4=CC(=O)C=C[C@]4(C)[C@@]3(F)[C@@H](O)C[C@]2(C)[C@@]1(O)C(=O)CO` [DEXAMETHASONE]: the Inhibition in the data set on Rattus norvegicus [14] was 95% and 98%.
As for `CC(C)(OCc1cc(-c2ccc(Cl)cc2)on1)C(=O)O`, the logP in data set [1] came to 0.46. Besides, the Change was found to be 140% with Rattus norvegicus [10] and 41% in the data set with Rattus norvegicus [11]. Moreover, the Inhibition with Rattus norvegicus [2] turned out to be 64%. Further, the inhibition in vivo at 100 mg/kg in the data set on Rattus norvegicus [12] worked out at 24%; in the data set with Rattus norvegicus [13] it was 42%. In addition, the Decrease in the data set listed under Rattus norvegicus [3] worked out at 34%.
Regarding `COc1ccc2c(c1)c(CC(=O)O)c(C)n2C(=O)c1ccc(Cl)cc1` [INDOMETHACIN], the IC50 is 0.3 µM with Mononuclear cell line and 1.2 µM in data set [15]. Besides, the Inhibition in the data set on Rattus norvegicus [2] came out at 84%. Also, the inhibition in vivo at 1 mg/kg in the data set on Rattus norvegicus [16] amounted to 48%; in the data set on Rattus norvegicus [17], 45%. In addition, the Decrease result in the data set listed under Rattus norvegicus [5] is “inactive”.
The molecule `CC(C)(OCc1coc2ccc(Cl)cc12)C(=O)O` had a logP in data set [1] of -0.54. The inhibition result with Rattus norvegicus [4] was “inactive”. The Decrease entry in the data set listed under Rattus norvegicus [5] is “inactive”.
`CC(C)(OCc1nc(-c2ccc(Cl)cc2)co1)C(=O)O`: the lipophilicity (logP) in [1] was 0.15. In addition, the Change is 68% in the data set on Rattus norvegicus [10] and 19% with Rattus norvegicus [11]. Also, the Inhibition in the data set with Rattus norvegicus [2] is recorded as 69%. The inhibition in vivo at 100 mg/kg in the data set on Rattus norvegicus [12] stood at 63%; with Rattus norvegicus [13] it was 39%. In addition, the Decrease in the data set listed under Rattus norvegicus [3] is reported as 9%.
Turning to `Cn1cc(-c2ccc(Cl)cc2)nc1COC(C)(C)C(=O)O`, the logP in data set [1] was 0.08. The inhibition result in the data set on Rattus norvegicus [4] is “inactive”. Besides, the Decrease result in the data set listed under Rattus norvegicus [5] was “inactive”.
In data set [1], `CC(C)(OCc1coc(-c2ccc(Cl)cc2)n1)C(=O)O` showed a lipophilicity (logP) of 0.23. For the same molecule, the Change in the data set on Rattus norvegicus [10] amounted to 52%; in the data set with Rattus norvegicus [11], 19%. For the same molecule, the Inhibition with Rattus norvegicus [2] was 84%. For the same molecule, the inhibition in vivo at 100 mg/kg in the data set on Rattus norvegicus [12] turned out to be 59%; in the data set on Rattus norvegicus [13], 44%. The Decrease in the data set filed under Rattus norvegicus [3] turned out to be 40%.
As to `CC(C)(OCc1cnn(-c2ccc(Cl)cc2)c1)C(=O)O`, the log partition coefficient (logP) in data set [1] was 0.04. The Change in the data set on Rattus norvegicus [6] was 180%; in the data set with Rattus norvegicus [7], 70%. In addition, in the data set with Rattus norvegicus [2], the Inhibition amounted to 76%. The inhibition in vivo at 50 mg/kg stood at 15% with Rattus norvegicus [8] and 18% in the data set with Rattus norvegicus [9]. For the same molecule, in the data set listed under Rattus norvegicus [3], the Decrease amounted to 37%.
Regarding `CC(C)(OCc1ncc(-c2ccc(Cl)cc2)o1)C(=O)O`, the lipophilicity (logP) in [1] turned out to be 0.15. The Change is given as -10% in the data set on Rattus norvegicus [10] and 3% with Rattus norvegicus [11]. In addition, the Inhibition with Rattus norvegicus [2] stood at 40%. Also, the inhibition in vivo at 100 mg/kg in the data set on Rattus norvegicus [12] is 36%; in the data set with Rattus norvegicus [13], 24%. In addition, the Decrease in the data set listed under Rattus norvegicus [3] worked out at 17%.
Take `CC(C)(OCc1cc2cc(Cl)ccc2o1)C(=O)O`: in data set [1], the logP was -0.57. Further, in the data set on Rattus norvegicus [2], the Inhibition is recorded as 39%. In the data set listed under Rattus norvegicus [5], the Decrease entry is “inactive”.
`CC(C)(OCc1scnc1-c1ccc(Cl)cc1)C(=O)O`: in data set [1], the logP is 0.23. In the data set with Rattus norvegicus [4], the inhibition result is “inactive”. For the same molecule, the Decrease result in the data set listed under Rattus norvegicus [5] is “inactive”.

Source of the values: ChEMBL document CHEMBL1125255, “Romazarit: a potential disease-modifying antirheumatic drug” (J Med Chem, 1991).
